Measurements from ChEMBL document CHEMBL4627410, “Discovery of an Orally Active Small-Molecule Tumor Necrosis Factor-α Inhibitor” (J Med Chem, 2020).
Calls of active or inactive are those of the source. The rule behind the calls is not given here.

Assays:
Tumor necrosis factor [1] = biological target: T1, Tumor necrosis factor (Homo sapiens, UniProt P01375); assay: Binding affinity to recombinant TNFalpha (unknown origin) expressed in Escherichia coli BL21 (DE3) incubated for 10 mins by MST assay
T1 sequence (P01375 whole entry): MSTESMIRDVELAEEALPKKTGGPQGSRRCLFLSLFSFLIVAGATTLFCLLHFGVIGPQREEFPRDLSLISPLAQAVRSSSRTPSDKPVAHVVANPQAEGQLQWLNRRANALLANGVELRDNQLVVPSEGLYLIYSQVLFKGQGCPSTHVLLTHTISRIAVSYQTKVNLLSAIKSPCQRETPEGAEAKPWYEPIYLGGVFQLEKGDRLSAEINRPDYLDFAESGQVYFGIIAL

Tumor necrosis factor [2] = biological target: T1, Tumor necrosis factor; assay: Binding affinity to recombinant TNFalpha (unknown origin) expressed in Escherichia coli BL21 (DE3) assessed as increase in TNF-alpha thermal stability by measuring tolerated temperature (reference value: 90 degC)
Mus musculus [3] = assay: Antiinflammatory activity in Balb/c mouse model of Imiquimod-induced psoriasis-like skin lesions assessed as reduction of serum IL6 level at 25 to 50 mg/kg, ig after 7 days by ELISA; assay type: functional, organism-based
Procedure, shortened: (§1)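 Back skin shaved (5 cm × 4 cm) under isoflurane. Two days later, 5% imiquimod cream applied topically for 6 consecutive days; controls received base cream. Dosing by gavage, with prednisone 5 mg/kg as reference, n=10 per group. Erythema and scaling scored daily and blinded, 0–4. On day 7: spleen index, serum IL-1β and IL-6 by ELISA, and 3 µm H&E back-skin sections. Means ± SD.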

[4] = biological target: T2, Tumor necrosis factor (Mus musculus) (UniProt P06804); assay: (§2) Inhibition of TNF-alpha in mouse RAW264.7 cells assessed as inhibition of LPS-induced IKBalpha phosphorylation at 5 to 20 uM pre-incubated for 12 hrs before LPS stimulation for 2 hrs by Western blot analysis; assay type: cell-based
T2 sequence (whole entry): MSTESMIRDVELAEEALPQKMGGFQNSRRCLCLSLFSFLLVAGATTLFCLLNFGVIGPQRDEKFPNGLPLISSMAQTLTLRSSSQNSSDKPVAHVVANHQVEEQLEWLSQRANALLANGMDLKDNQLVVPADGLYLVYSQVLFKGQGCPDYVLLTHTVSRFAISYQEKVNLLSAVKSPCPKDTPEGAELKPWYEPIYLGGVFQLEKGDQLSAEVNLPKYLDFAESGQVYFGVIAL
Procedure, shortened: (§3)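 RAW264.7 cells (5×10^4 cells/mL) cultured overnight. Compound at 5, 10 or 20 µM for 12 h, then LPS 1 µg/mL for 2 h. Lysed in RIPA, protein equalized by BCA, run on 12% SDS-PAGE. Immunoblotted for IκBα and p-IκBα, ECL detection.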

Tumor necrosis factor [5] = biological target: T1, Tumor necrosis factor; assay: Binding affinity to recombinant TNFalpha (unknown origin) expressed in Escherichia coli BL21 (DE3) assessed as inhibition of TNFR1 binding to immobilized TNF-alpha pre-incubated with TNFR1 for 20 mins followed by TNFalpha addition and measured after 120 mins by ELISA
Tumor necrosis factor [6] = biological target: T1, Tumor necrosis factor; assay: Binding affinity to recombinant TNFalpha (unknown origin) expressed in Escherichia coli BL21 (DE3) assessed as increase in Kd for TNF-alpha-TNFR1 binding at 10 uM pe-incubated for 15 mins before TNFR1 addition and measured after 15 mins by MST assay relative to control
Procedure, shortened: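 TNF-α (C-terminal His6, from E. coli BL21(DE3), purified by Ni-agarose, thrombin digest, anion exchange and size exclusion) at various concentrations was preincubated with 10 µM compound for 15 min at room temperature. The mix was added to an equal volume of RED-labelled TNFR1 in 20 mM HEPES pH 7.5, 0.05% Tween-20. MST was read at 22 °C (100% LED, 20% MST power) and KD was fitted.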

Mus musculus [7] = assay: Antiinflammatory activity in Balb/c mouse model of Imiquimod-induced psoriasis-like skin lesions assessed as reduction of histopathological changes at 25 to 50 mg/kg, ig by H and E staining based histopathological analysis; assay type: functional, organism-based; procedure, shortened: as §1
Mus musculus [8] = assay: Antiinflammatory activity in Balb/c mouse assessed as inhibition of LPS-induced IL1-beta production at 25 to 50 mg/kg, po pre-treated 90 mins before LPS injection and measured after 4 hrs by sandwich ELISA; assay type: functional, organism-based
Procedure, shortened: (§4)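 Male Balb/c mice, 7–8 weeks old, randomized into control, LPS and two dose groups. Oral dosing 90 min before LPS (1.5 mg/kg, i.p.). Serum taken from clotted blood 4 h after LPS and stored at -80 °C. IL-1β and IL-6 measured by sandwich ELISA. At least six mice per group, each sample run in duplicate.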

[9] = Toxicity in mouse RAW264.7 cells at 5 to 20 uM; assay type: cell-based
Tumor necrosis factor [10] = biological target: T1, Tumor necrosis factor; assay: Binding affinity to recombinant TNFalpha (unknown origin) expressed in Escherichia coli BL21 (DE3) assessed as protection of TNF-alpha from protease mediated digestion at 2.5 to 20 uM
Procedure, shortened: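 DARTS assay on TNF-α (His6-tagged, expressed in E. coli BL21(DE3) and purified by Ni-affinity, anion exchange and size exclusion). Protein was treated with compound, then digested with pronase for 30 min. Remaining TNF-α was read out.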

Mus musculus [11] = assay: Antiinflammatory activity in Balb/c mouse model of endotoxemia assessed as reduction in liver damage at 25 mg/kg, ig pre-treated 2 hrs before LPS injection and measured 12 to 96 hrs post LPS challenge by H and E staining based histopathological analysis; assay type: functional, organism-based
Procedure, shortened: (§5)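 Endotoxemia induced with LPS 15 mg/kg i.p., n=10 per group; controls received saline i.p. Gavage dose given 2 h before LPS, then again at 12, 24, 48, 72 and 96 h. Survival followed daily for up to 2 weeks. Liver and lung fixed in 10% formalin and sections stained with H&E. Means ± SD.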

Mus musculus [12] = assay: Antiinflammatory activity in Balb/c mouse model of collagen-induced arthritis assessed as reduction in serum IL-1beta level at 25 to 50 mg/kg, ig for 2 weeks by ELISA; assay type: functional, organism-based
Procedure, shortened: (§6)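 Balb/c mice immunized intradermally at the tail base with bovine type II collagen emulsified 1:1 in complete Freund's adjuvant (1 mg/mL, 0.1 mL), with the same boost on day 14. Gavage dosing for 2 weeks; prednisone 5 mg/kg i.g. as reference. Non-immunized normal group included, n=10 per group. Outcomes: four-paw arthritis score, blinded, maximum 16. Spleen index = spleen weight/body weight. Serum cytokines by ELISA. Right hind limb fixed in 4% paraformaldehyde, decalcified 30 days in 12.5% EDTA pH 7.0, 6–8 μm H&E sections graded blindly 0–3.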

Mus musculus [13] = assay: Antiinflammatory activity in Balb/c mouse model of collagen-induced arthritis assessed as reduction in arthritic score at 25 to 50 mg/kg, ig for 2 weeks; assay type: functional, organism-based; procedure, shortened: as §6
Mus musculus [14] = assay: Antiinflammatory activity in Balb/c mouse model of Imiquimod-induced psoriasis-like skin lesions assessed as inhibition of inflammation at 25 to 50 mg/kg, ig; assay type: functional, organism-based; procedure, shortened: as §1
Mus musculus [15] = assay: Antiinflammatory activity in Balb/c mouse model of collagen-induced arthritis assessed as increase in serum IL10 level at 25 to 50 mg/kg, ig for 2 weeks by ELISA; assay type: functional, organism-based; procedure, shortened: as §6
Mus musculus [16] = assay: Antiinflammatory activity in Balb/c mouse model of endotoxemia assessed as reduction in emergence of hemorrhagic necrosis at 25 mg/kg, ig pre-treated 2 hrs before LPS injection and measured 12 to 96 hrs post LPS challenge by H and E staining based histopathological analysis; assay type: functional, organism-based; procedure, shortened: as §5
Mus musculus [17] = assay: Antiinflammatory activity in Balb/c mouse model of collagen-induced arthritis assessed as reduction in serum IL6 level at 25 to 50 mg/kg, ig for 2 weeks by ELISA; assay type: functional, organism-based; procedure, shortened: as §6
Mus musculus [18] = assay: Antiinflammatory activity in Balb/c mouse model of collagen-induced arthritis assessed as reduction in degree of cartilage and bone destruction and inflammation at 25 to 50 mg/kg, ig for 2 weeks by H and E staining based histopathological analysis; assay type: functional, organism-based; procedure, shortened: as §6
[19] = biological target: T2, Tumor necrosis factor (Mus musculus); assay: as §2; assay type: cell-based; procedure, shortened: as §3; remark: listed apart in the source
Mus musculus [20] = assay: Antiinflammatory activity in Balb/c mouse model of Imiquimod-induced psoriasis-like skin lesions assessed as reduction of serum IL-1beta level at 25 to 50 mg/kg, ig by ELISA; assay type: functional, organism-based; procedure, shortened: as §1
[21] = biological target: T2, Tumor necrosis factor (Mus musculus); assay: Inhibition of TNF-alpha in mouse RAW264.7 cells assessed as inhibition of NFkappB/p65 nuclear translocation at 5 to 20 uM by DAPI staining based microscopy; assay type: cell-based
Procedure, shortened: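 RAW264.7 cells grown to 50–70% confluence in glass chambers. Pretreated 12 h with DMSO or compound, then TNF-α 10 ng/mL for 2 h. Fixed in 4% paraformaldehyde, permeabilized with 0.25% Triton X-100, blocked with BSA. Stained with anti-p65 (1:1000, 4 °C overnight), fluorescent secondary (1:500) and DAPI nuclear stain. Imaged by fluorescence microscopy.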

Mus musculus [22] = assay: Antiinflammatory activity in Balb/c mouse assessed as inhibition of LPS-induced IL6 production at 25 to 50 mg/kg, po pre-treated 90 mins before LPS injection and measured after 4 hrs by sandwich ELISA; assay type: functional, organism-based; procedure, shortened: as §4
Mus musculus [23] = assay: Antiinflammatory activity in Balb/c mouse model of endotoxemia assessed as increase in mouse survival at 25 mg/kg, ig pre-treated 2 hrs before LPS injection and measured 12 to 96 hrs post LPS challenge; assay type: functional, organism-based; procedure, shortened: as §5
Mus musculus [24] = assay: Antiinflammatory activity in Balb/c mouse model of collagen-induced arthritis assessed as reduction in spleen index at 25 to 50 mg/kg, ig for 2 weeks; assay type: functional, organism-based; procedure, shortened: as §6
Mus musculus [25] = assay: Antiinflammatory activity in Balb/c mouse model of collagen-induced arthritis assessed as reduction in serum IFNgamma level at 25 to 50 mg/kg, ig for 2 weeks by ELISA; assay type: functional, organism-based; procedure, shortened: as §6
Mus musculus [26] = assay: Antiinflammatory activity in Balb/c mouse model of Imiquimod-induced psoriasis-like skin lesions assessed as reduction of spleen index at 25 to 50 mg/kg, ig; assay type: functional, organism-based; procedure, shortened: as §1
Mus musculus [27] = assay: Antiinflammatory activity in Balb/c mouse model of Imiquimod-induced psoriasis-like skin lesions assessed as decrease in adjusted scale scores consisting of erythema, epidermal acanthosis, and lesions thickness at 25 to 50 mg/kg, ig; assay type: functional, organism-based; procedure, shortened: as §1
Mus musculus [28] = assay: Antiinflammatory activity in Balb/c mouse model of endotoxemia assessed as reduction in lung damage at 25 mg/kg, ig pre-treated 2 hrs before LPS injection and measured 12 to 96 hrs post LPS challenge by H and E staining based histopathological analysis; assay type: functional, organism-based; procedure, shortened: as §5
Mus musculus [29] = assay: Antiinflammatory activity in Balb/c mouse model of Imiquimod-induced psoriasis-like skin lesions assessed as reduction of serum IL6 level at 5 mg/kg, ig by ELISA; assay type: functional, organism-based; procedure, shortened: as §1
Mus musculus [30] = assay: Antiinflammatory activity in Balb/c mouse model of Imiquimod-induced psoriasis-like skin lesions assessed as reduction of serum IL-1beta level at 5 mg/kg, ig by ELISA; assay type: functional, organism-based; procedure, shortened: as §1
Mus musculus [31] = assay: Antiinflammatory activity in Balb/c mouse model of collagen-induced arthritis assessed as reduction in degree of cartilage and bone destruction and inflammation at 5 mg/kg, ig for 2 weeks by H and E staining based histopathological analysis; assay type: functional, organism-based; procedure, shortened: as §6

O=C(CCc1ccccc1)[C@H]1Cc2[nH]cnc2CN1C(=O)c1cccs1
Kd (Tumor necrosis factor [1]): Not Active

Cc1cc(C)cc(-n2c(O)c([C@H]3NCCc4c3[nH]c3ccccc43)c(O)nc2=S)c1
Kd (Tumor necrosis factor [1]): Not Active

Cn1c(SCC(=O)N2CC(=O)Nc3cc(C(F)(F)F)ccc32)nnc1-c1ccccc1Cl
Kd (Tumor necrosis factor [1]): Not Active

O=C1C[C@H](Nc2ncnc3[nH]cnc23)CN1Cc1ccccc1
T (Tumor necrosis factor [2]): 94 °C | Activity (Mus musculus [3]): Dose-dependent effect | inhibition [4]: Dose-dependent effect | IC50 (Tumor necrosis factor [5]): 0.109 µM | fold change (FC) (Tumor necrosis factor [6]): 18 | Activity (Mus musculus [7]): Active | inhibition (Mus musculus [8]): Active | IC50 [9]: > 100 µM | Activity (Tumor necrosis factor [10]): Dose-dependent effect | Activity (Mus musculus [11]): Active | Activity (Mus musculus [12]): Dose-dependent effect | Activity (Mus musculus [13]): Active | Activity (Mus musculus [14]): Active | Activity (Mus musculus [15]): Dose-dependent effect | Activity (Mus musculus [16]): Active | Activity (Mus musculus [17]): Dose-dependent effect | Activity (Mus musculus [18]): Active | inhibition [19]: Active | Activity (Mus musculus [20]): Dose-dependent effect | inhibition [21]: Active | inhibition (Mus musculus [22]): Active | Activity (Mus musculus [23]): Active | Activity (Mus musculus [24]): Active | Activity (Mus musculus [25]): Dose-dependent effect | Activity (Mus musculus [26]): Active | Kd (Tumor necrosis factor [1]; read-out: Kd): 82.1 µM | Activity (Mus musculus [27]): Active | Activity (Mus musculus [28]): Active

C[C@]12C=CC(=O)C=C1CC[C@@H]1[C@@H]2C(=O)C[C@@]2(C)[C@H]1CC[C@]2(O)C(=O)CO
Activity (Mus musculus [29]): Active | Activity (Mus musculus [30]): Active | Activity (Mus musculus [31]): Active

O=c1c([C@H]2NCCc3c2[nH]c2ccccc32)c(O)[nH]c(=S)n1-c1ccc2ccccc2c1
Kd (Tumor necrosis factor [1]): Not Active

CC1CCc2c([nH]c3ccccc23)[C@H]1c1c(O)nc2n(c1=O)CCS2 (some centres not stated)
Kd (Tumor necrosis factor [1]): Not Active

O=c1c([C@H]2NCCc3c2[nH]c2ccccc32)c(O)[nH]c(=S)n1Cc1ccc(F)cc1
Kd (Tumor necrosis factor [1]): Not Active
